A selection: hits, their analogues and other compounds. The true share with any hit is near 4.3%.
TAAR1 antagonist – antagonists of human TAAR1; Q96RJ0; CHO RD-HGA16 TAAR1, Fluo-8 calcium fluorescence, antagonist; inhibition, % at 3 µM; 1.5% of 360,000 active; AID 624466;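 active = inhibition above a per-plate cutoff, the mean inhibition of test compounds on that plate plus 3 SD, cut at about 49% in these data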;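 also: 0% = DMSO plus EC80 beta-PEA response and 100% = DMSO alone without agonist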
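Test system – hTAAR1-expressing CHO RD-HGA16 cells, Gα16-coupled · Reagent – β-PEA at EC80 concentration, post-compound challenge · Compound dosing – 3 µM, single point · Timing – 140 s kinetic read after compound, 140 s after agonist · Detection – Fluo-8 intracellular calcium dye fluorescence, real-time kinetic reads · Control set – DMSO and EC80 PEA controls · Repeats – n of 1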
CHO parental Ca – counter-screen: ATP calcium response change in parental CHO cells | parental CHO-K1, ATP-induced calcium, Fluo-8 fluorescence | 0.63% of 330,000 active | inhibition, % at 5.6 µM | AID 463079;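 active = inhibition above that plate's mean sample inhibition plus 3 SD, cut at about 26% in these data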;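 also: 0% = ATP-challenged DMSO wells and 100% = DMSO wells without ATP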
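Assay system: parental CHO cells; Read-out basis: percent inhibition of ATP-evoked calcium rise, normalized to controls; Benchmarks: ATP and no-ATP DMSO wells; Compound dosing: single nominal dose of 5.6 µM per compound; Signal: Fluo-8 calcium dye fluorescence; Also added: ATP as calcium-mobilizing challenge; Repeats: singlicate.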
TAAR1 ag – human TAAR1 agonism | activation, % at 3 µM | AID 624467 | 0.99% of 360,000 active | CHO RD-HGA16 TAAR1, Fluo-8 calcium fluorescence; vehicle wells 0%, saturating PEA agonist 100%;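 active = activation above the mean activation of all test compounds in the run plus 3 SD, cut at about 38% in these data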
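Signal – calcium-sensitive Fluo-8 signal, excitation 470-495, emission 515-575 nm · System – RD-HGA16 (CHO) cells co-expressing Gα16 and hTAAR1 · Incubation – 17-24 h seeding, 75 min 37 °C dye, 30 min RT · Compound dosing – 3 µM single concentration · Repeats – no replicates (n 1)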
GalR3 antagonist – antagonists of human GalR3; O60755; HEK293 GalR3-CNG cAMP membrane potential fluorescence; galR3 body fused to GalR1 C-terminus; inhibition, % at 3 µM; 0.44% of 360,000 active; AID 651719;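 active = inhibition above the screen-wide average plus 3 SD, cut at about 13% in these data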;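 also: forskolin and galanin both at EC90 stimulate the cells; cAMP rise reported by CNG channel membrane potential dye signal; 0% = forskolin plus galanin with DMSO and 100% = forskolin alone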
Target sequence (O60755 1-299 limits assumed): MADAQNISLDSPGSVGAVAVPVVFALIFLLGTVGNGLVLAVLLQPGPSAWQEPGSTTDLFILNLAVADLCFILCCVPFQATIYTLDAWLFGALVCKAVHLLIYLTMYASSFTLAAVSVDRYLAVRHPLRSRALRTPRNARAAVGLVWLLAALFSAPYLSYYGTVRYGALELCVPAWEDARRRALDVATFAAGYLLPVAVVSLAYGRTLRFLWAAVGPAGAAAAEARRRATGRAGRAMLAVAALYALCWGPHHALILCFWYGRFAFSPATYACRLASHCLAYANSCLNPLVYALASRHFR
OX1R antag-1 – OX1R (human) antagonism. O43613. OX1R-expressing cells, FRET antagonist read-out. inhibition, % at 6.6 µM. 1.8% of 330,000 active; in the data active = inhibition mostly above about 38%, no sharp cut-off; inactive = mostly below about 40%;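 also: 0% = agonist challenge alone and 100% = reference antagonist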
Target sequence (O43613 whole entry, looked up): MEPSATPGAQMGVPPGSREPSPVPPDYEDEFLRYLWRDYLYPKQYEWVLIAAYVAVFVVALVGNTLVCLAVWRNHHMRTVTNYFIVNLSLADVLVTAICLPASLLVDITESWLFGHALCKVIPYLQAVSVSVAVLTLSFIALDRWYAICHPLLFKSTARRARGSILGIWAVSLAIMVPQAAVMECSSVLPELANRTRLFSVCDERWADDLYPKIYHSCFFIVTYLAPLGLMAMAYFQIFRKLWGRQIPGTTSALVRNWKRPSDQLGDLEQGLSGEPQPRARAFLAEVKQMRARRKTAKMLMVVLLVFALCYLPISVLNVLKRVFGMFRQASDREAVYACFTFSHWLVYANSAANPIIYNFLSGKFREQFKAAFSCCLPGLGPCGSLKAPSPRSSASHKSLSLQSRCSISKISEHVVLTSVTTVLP
OX1R antag-2 – blocks the human orexin 1 receptor. O43613. CHO/OX1R cells, Fluo-8 calcium fluorescence, orexin A. inhibition, % at 5 µM. 0.43% of 330,000 active. AID 434989;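 active = inhibition above its plate's threshold, mean inhibition of all tested compounds on the plate plus 3 SD, cut at about 37% in these data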;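 also: 0% = orexin A challenge wells and 100% = SB-334867-A antagonist wells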
TAAR1 ag conf – human TAAR1 agonism, confirmed | activation, % at 3 µM | CHO RD-HGA16 TAAR1, Fluo-8 calcium fluorescence; scaled: DMSO 0%, maximal phenethylamine 100% | shares compounds with TAAR1 ag | 82% of 2,400 active;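 active = activation above a cutoff set at the run's mean compound activation plus 3 SD, cut at about 39% in these data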
Ga16 ag counter – nonselective agonist in parental cells, TAAR1 agonist counter-screen; 50% of 2,400 active; activation, % at 3 µM; shares compounds with TAAR1 ag; CHO-Ga16 parental, Fluo-8 calcium fluorescence; normalized to maximal ATP response, DMSO zero; AID 651787;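 active = activation above the run cutoff, the mean activation over all tested wells plus 3 SD, cut at about 12% in these data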;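 also: 0% = DMSO wells and 100% = maximal ATP response on the peak over basal ratio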
TAAR1 desensitize – counter-screen for human TAAR1 agonists: agonists that desensitize TAAR1; 46% of 2,400 active; inhibition, % at 3 µM; AID 651951; CHO RD-HGA16 hTAAR1, Fluo-8 calcium, beta-PEA response inhibition; shares compounds with TAAR1 ag;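 active = inhibition above the run cutoff, the mean inhibition of all test compounds plus 3 SD, cut at about 49% in these data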;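 also: beta-PEA stimulus applied at its EC80; loss of beta-PEA calcium signal after compound pretreatment read as receptor desensitization; 0% = DMSO with beta-PEA at EC80 and 100% = DMSO alone without agonist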
Ga16 nonsel ant – nonselective Ga16 antagonist in TAAR1 agonist counter-screen; shares compounds with TAAR1 ag; CHO-Ga16 ATP-induced calcium, Fluo-8 fluorescence; inhibition, % at 3 µM; 39% of 2,400 active;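 active = inhibition above the plate's mean compound inhibition plus 3 SD, computed per plate, cut at about 22% in these data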;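 also: 0% = EC80 ATP with DMSO and 100% = DMSO wells without ATP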
An asterisk follows results filed as active; . = no result given.

SMILES	TAAR1 antagonist	CHO parental Ca	TAAR1 ag	GalR3 antagonist	OX1R antag-1	OX1R antag-2	TAAR1 ag conf	Ga16 ag counter	TAAR1 desensitize	Ga16 nonsel ant
CCCC1NC(=O)c2cccnc2-n2c1nc1ccc(Cl)cc1c2=O (configuration not stated)	-7.7	.	0.2	-7.2	.	.	.	.	.	.
Nc1[nH]c(C(=O)c2ccccc2)c(-c2cccc(C(F)(F)F)c2)c1C(=O)NCCc1c[nH]c2ccccc12	-13.3	.	7.7	-8.9	.	.	.	.	.	.
Nc1nc2c(ncn2[C@@H]2O[C@H](CNCc3ccc(Oc4cc(-n5cccn5)ncn4)cc3)[C@@H](O)[C@H]2O)c(=O)[nH]1	1.5	.	1.0	0.4	.	.	.	.	.	.
COc1ccc(OC)c(S(=O)(=O)N2CCN(CC(O)COc3ccc(C#N)cc3)CC2)c1 (configuration not stated)	10.3	5.5	5.8	-8.8	12.5	-11.4	.	.	.	.
CCOc1ccc(N2C(=O)CC(NCc3ccc(S(N)(=O)=O)cc3)C2=O)cc1 (configuration not stated)	-11.0	2.1	45.0*	-3.2	6.5	-5.2	6.5	1.9	-13.3	-1.6
COc1ccc(CNC(=O)c2sc(=O)n(Cc3ccccc3C)c2C)cc1	70.3*	.	105.7*	3.2	.	.	121.8*	82.1*	84.7*	53.8*
CNCCc1ccccn1	58.4*	2.0	81.5*	.	11.9	1.0	91.7*	0.4	82.0*	3.9
O=C(Cc1ccccc1)Nc1ccc(NC(=O)c2ccccc2)nc1	3.4	-15.5	52.6*	-4.7	22.0	-14.2	64.0*	1.9	31.0	11.7
CC(N)c1csc(Nc2cc(Oc3ccccc3)ncn2)n1 (configuration not stated)	-3.4	.	5.5	-3.2	.	.	.	.	.	.
COCCN1C(=O)c2ccc(C(=O)NCc3ccco3)cc2C1=O	-19.8	-4.4	0.4	-3.0	33.2	-14.8	.	.	.	.
O=C(c1ccc(-c2nc3ccccc3s2)s1)N1CCOCC1	-0.5	-9.1	5.5	2.1	30.3	-19.1	.	.	.	.
COc1ccc(CN2CCNC(=O)C2CC(=O)NC2Cc3ccccc3C2)c(OC)c1 (configuration not stated)	-26.1	-16.9	46.1*	-3.2	5.2	-8.4	54.1*	6.8	-4.8	1.3
CCCOc1ccc(F)cc1-c1cc(C(=O)NCc2cccs2)[nH]n1	4.3	.	0.7	-4.3	.	.	.	.	.	.
O=C(O)C1CCCN(S(=O)(=O)c2ccc(-c3ccc(=O)[nH]n3)s2)C1 (configuration not stated)	-9.4	-11.7	1.6	-6.5	29.2	-10.8	.	.	.	.
CCOc1ccc(-c2c(C(=O)N/N=C/c3ccc(Cl)cc3)nnn2-c2nonc2N)cc1	26.3	-21.2	106.8*	-2.0	-1.1	-36.0	113.1*	69.7*	45.0	13.5
CC1(c2nc3ccccc3[nH]2)CCC(=O)N1Cc1cccs1 (configuration not stated)	-1.0	.	1.4	-4.7	.	.	.	.	.	.
CCCCN1C(=O)C(CC(=O)NCc2cccs2)CC(C(=O)N(CC)CC)=C1C (configuration not stated)	-1.4	.	-0.5	-6.1	.	.	.	.	.	.
C=CCN=C1NC(c2cccc(F)c2)C(C(=O)OC)=C(C)N1Cc1ccccc1C(F)(F)F (configuration not stated)	13.5	.	5.5	-8.6	.	.	.	.	.	.
CC1(C(=O)O)CCCN(C(=O)c2cc3ccccc3s2)C1 (configuration not stated)	-14.1	.	1.2	-5.9	.	.	.	.	.	.
CCOc1ccc(NS(=O)(=O)c2ccc(C(=O)NCC(c3ccco3)N3CCCC3)cc2)cc1 (configuration not stated)	28.1	-9.2	65.1*	-5.3	2.1	10.2	82.8*	39.1*	44.0	28.6*
CCC(=O)N1CCCC(C(=O)NS(=O)(=O)c2cc(C)c(Cl)cc2C)CC1 (configuration not stated)	-24.9	.	3.1	-6.1	.	.	.	.	.	.
O=C(COC(=O)/C=C/c1cc(Br)ccc1F)Nc1ccc2[nH]c(=O)[nH]c2c1	-10.7	-0.5	2.5	-6.0	9.8	7.4	.	.	.	.
CN(CCC#N)c1ccc(/C=C(\C#N)c2ccccn2)cc1	19.3	-5.7	86.4*	7.1	37.6	-10.8	3.1	5.1	8.2	9.8
Cc1ccc(-c2[nH]ncc2C(=O)c2cccc(F)c2)c(O)c1	2.4	-0.1	-1.1	-9.6	14.8	-13.0	.	.	.	.
CC1(c2ccc(OC(F)F)cc2)NC(=O)N(CC(=O)c2ccc3c(c2)OCO3)C1=O (configuration not stated)	95.7*	9.7	135.9*	-2.4	9.3	-14.3	118.5*	80.5*	101.6*	49.4*
SMILES	TAAR1 antagonist	CHO parental Ca	TAAR1 ag	GalR3 antagonist	OX1R antag-1	OX1R antag-2	TAAR1 ag conf	Ga16 ag counter	TAAR1 desensitize	Ga16 nonsel ant
CC(=O)NCCNc1nc2cc(-c3ccc(C(=O)N4CCN(C)CC4)cc3)sc2c(=O)n1C	-11.1	.	3.1	-4.3	.	.	.	.	.	.
Cc1[nH]c2ccccc2c1C(C[N+](=O)[O-])c1ccco1 (configuration not stated)	-3.6	-8.9	-1.6	-3.4	26.9	-1.6	.	.	.	.
c1ccc(CCNCc2cccs2)nc1	-19.0	.	52.4*	-5.1	.	.	66.5*	0.4	27.8	7.5
Cc1cc(N(C)C)nc(Nc2ccccc2)n1	87.3*	-25.3	92.0*	-6.4	4.7	-24.4	107.8*	0.9	99.1*	1.0
O[C@@H](Cc1ccccc1)[C@@H](/C=C/c1ccccc1)NCCc1ccccc1	36.5	.	53.4*	-5.8	.	.	90.1*	18.4*	48.4	23.6*
O=C1c2ccccc2C(c2nnnn2Cc2ccccc2)N1CCCN1CCOCC1 (configuration not stated)	-16.4	.	0.8	-1.0	.	.	.	.	.	.
O=C(COC(=O)CCC1CCCC1)Nc1ccc(Cl)cn1	24.3	4.3	46.1*	-4.0	4.5	-24.7	1.2	-0.3	8.5	14.8
CC(=O)Nc1cc(-c2cccc(F)c2)cn2c(-c3ccc(S(C)(=O)=O)cc3)cnc12	17.0	.	6.0	-5.4	.	.	.	.	.	.
N=C1/C(=C\c2coc3ccccc3c2=O)C(=O)N=C2SC=CN12	59.6*	29.7*	148.2*	-3.2	12.3	27.1	110.5*	117.8*	75.2*	75.5*
COc1ccc2oc3ccccc3c(=O)c2c1	4.2	-3.6	7.5	-4.2	36.9	-18.6	.	.	.	.
CC1(C(=O)N2Cc3ccccc3C2)CCN1C(=O)C1(c2ccc(Cl)cc2)CC1 (configuration not stated)	-10.7	.	0.0	-1.2	.	.	.	.	.	.
O=C(NC(=S)NNC(=O)c1ccco1)c1ccc(Br)cc1	27.0	5.6	94.3*	-3.3	2.0	-12.0	92.1*	72.0*	35.9	32.3*

Screening results deposited in PubChem by The Scripps Research Institute Molecular Screening Center.
